Blank lines part the entries; values can stand above or below the compound they belong to. The source made the active and inactive calls. The calls are words filed in the database; no cut-off is given here.
What was measured:
[1] = tested on: Jurkat; experiment: Cell cycle arrest in human Jurkat cells assessed as accumulation at G2/M phase at 20 nM after 24 hrs by propidium iodide staining-based flow cytometry; assay type: functional
How it was run: (§1)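 Jurkat, HT-29 and HeLa cells in exponential growth (5 × 10^5 cells) treated 24 h at a range of concentrations. Fixed in ice-cold 70% ethanol, lysed with buffer containing RNase A and 0.1% Triton X-100, stained with propidium iodide. DNA content read by flow cytometry and the percentage of cells per cycle phase derived from DNA histograms.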

[2] = species: Bos taurus; experiment: Displacement of [3H]colchicine from bovine brain tubulin at 5 uM after 20 mins by turbidimetric analysis
[3] = tested on: HT-29; experiment: Cell cycle arrest in human HT-29 cells assessed as accumulation at G2/M phase after 24 hrs by propidium iodide staining-based flow cytometry; assay type: functional; how it was run: as §1
[4] = tested on: HeLa; experiment: Cell cycle arrest in human HeLa cells assessed as accumulation at G2/M phase after 24 hrs by propidium iodide staining-based flow cytometry; assay type: functional; how it was run: as §1
[5] = tested on: HeLa; experiment: Cell cycle arrest in human HeLa cells assessed as accumulation at G2/M phase at 20 nM after 24 hrs by propidium iodide staining-based flow cytometry; assay type: functional; how it was run: as §1
[6] = tested on: HeLa; experiment: Cell cycle arrest in human HeLa cells assessed as accumulation at G2/M phase at >20 nM after 24 hrs by propidium iodide staining-based flow cytometry; assay type: functional; how it was run: as §1
[7] = tested on: HeLa; experiment: Induction of apoptosis in human HeLa cells assessed as early apoptotic cells after 24 to 48 hrs by annexin V-FITC/Propidium iodide staining-based flow cytometry; assay type: functional, cell-based
How it was run: (§2)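 HeLa cells treated 24 or 48 h, then co-labelled with annexin-V–FITC and propidium iodide. Flow cytometry with 488 nm excitation and emission at 525 nm (FITC) and 585 nm (PI); early apoptotic cells counted as annexin-V+/PI−. Mean ± SEM of three independent experiments.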

[8] = tested on: HT-29; experiment: Cell cycle arrest in human HT-29 cells assessed as accumulation at G2/M phase at >20 nM after 24 hrs by propidium iodide staining-based flow cytometry; assay type: functional; how it was run: as §1
[9] = tested on: Jurkat; experiment: Cell cycle arrest in human Jurkat cells assessed as accumulation at G2/M phase after 24 hrs by propidium iodide staining-based flow cytometry; assay type: functional; how it was run: as §1
[10] = tested on: HeLa; experiment: Induction of apoptosis in human HeLa cells assessed as ROS production at 10 to 100 nM after 24 to 48 hrs by HE staining-based flow cytometry relative to control; assay type: functional, cell-based
How it was run: (§3)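 HeLa cells treated 24 or 48 h, then stained with H2-DCFDA or hydroethidine. ROS read by flow cytometry against untreated control. Mean ± SEM of three independent experiments.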

[11] = tested on: CCRF-CEM; experiment: Cytotoxicity against human CEM cells after 72 hrs by MTT assay; assay type: functional, cell-based
How it was run: (§4)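 MTT viability test: 8 × 10^3 cells per well settled 18 h at 37 °C, 5% CO2, then given fresh medium with compound (from 10 mM DMSO stocks, final DMSO ≤0.25%) for 72 h. […] CEMVbl-100 is a vinblastine-selected P-gp line; LoVoDoxo is grown in Ham's F12 with 0.1 μg/mL doxorubicin. Resistance index = resistant IC50/parental IC50.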

[12] = tested on: HL-60; experiment: Cytotoxicity against human HL60 cells after 72 hrs by MTT assay; assay type: functional, cell-based; settings: HL-60, 72 h
[13] = tested on: CCRF-CEM; experiment: Resistance index, ratio of IC50 for human CEM/VBL100 cells to IC50 for human CEM cells; assay type: functional; how it was run: as §4
[14] = tested on: A549; experiment: Cytotoxicity against human A549 cells after 72 hrs by MTT assay; assay type: functional, cell-based; settings: A549, 72 h
[15] = Cytotoxicity against human CEM/VBL100 cells after 72 hrs by MTT assay; assay type: functional, cell-based; settings: CEM/VBL100, 72 h; how it was run: as §4
[16] = tested on: HeLa; experiment: Induction of apoptosis in human HeLa cells assessed as mitochondrial membrane depolarization at 10 to 100 nM by JC-1 staining; assay type: functional, cell-based; settings: TDE = time-dependent effect
How it was run: (§5)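 HeLa cells treated 24 or 48 h, then stained with the potentiometric dye JC-1. Proportion of cells with depolarised mitochondria read by flow cytometry. Mean ± SEM of three independent experiments.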

[17] = species: Bos taurus; experiment: Displacement of [3H]colchicine from bovine brain tubulin at 1 uM after 20 mins by turbidimetric analysis
[18] = tested on: HT-29; experiment: Cell cycle arrest in human HT-29 cells assessed as accumulation at G2/M phase at 20 nM after 24 hrs by propidium iodide staining-based flow cytometry; assay type: functional; how it was run: as §1
[19] = tested on: HeLa; experiment: Induction of apoptosis in human HeLa cells assessed as ROS production at 10 to 100 nM after 24 to 48 hrs by H2-DCFDA staining-based flow cytometry relative to control; assay type: functional, cell-based; how it was run: as §3
[20] = tested on: HT-29; experiment: Cytotoxicity against human HT-29 cells after 72 hrs by MTT assay; assay type: functional, cell-based; settings: HT-29, 72 h
[21] = Cytotoxicity against human SEM cells after 72 hrs by MTT assay; assay type: functional, cell-based
How it was run: (§6)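 Cells plated at 8 × 10^3 per well, 18 h at 37 °C, 5% CO2, then fresh medium with graded compound concentrations (DMSO ≤0.25%) for 72 h. Jurkat, SEM, HL-60 grown in RPMI-1640; A549, HeLa, HT-29, MCF-7 in DMEM; 10% FBS with penicillin/streptomycin. MTT viability read-out; IC50 vs 0.25% DMSO controls; mean ± SE of at least three independent experiments.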

[22] = Cytotoxicity against human A549-T12 cells after 72 hrs by MTT assay; assay type: functional, cell-based; settings: A549, 72 h
How it was run: (§7)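 Mean ± SE of at least three independent experiments. Resistance ratio = IC50 in resistant line/IC50 in nonresistant line.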

[23] = tested on: LoVo; experiment: Resistance index, ratio of IC50 for human LoVo/DX cells to IC50 for human LoVo cells; assay type: functional; how it was run: as §4
[24] = tested on: PBL; experiment: Cytotoxicity against human PHA-stimulated PBL cells after 72 hrs by MTT assay; assay type: cell-based
How it was run: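 Peripheral blood lymphocytes from healthy donors isolated on a Lymphoprep gradient and rested overnight in RPMI-1640 with 10% FBS. Nonadherent cells at 5 × 10^5 cells/mL, with 2.5 μg/mL PHA for proliferating cultures or without it for resting ones. Compound exposure 72 h, viability by MTT. Mean ± SEM of three experiments.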

[25] = tested on: Jurkat; experiment: Cell cycle arrest in human Jurkat cells assessed as accumulation at G2/M phase at >20 nM after 24 hrs by propidium iodide staining-based flow cytometry; assay type: functional; how it was run: as §1
[26] = tested on: A549; experiment: Resistance index, ratio of IC50 for human A549-T12 cells to IC50 for human A549 cells; assay type: functional; how it was run: as §7
[27] = Inhibition of bovine brain tubulin polymerization after 20 mins by turbidimetric analysis; set-up: species or system Bos taurus
How it was run: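 Bovine brain tubulin (10 μM) preincubated with varying compound concentrations in glutamate buffer at 30 °C, chilled to 0 °C, 0.4 mM GTP added, then warmed to 30 °C in a recording spectrophotometer.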

[28] = tested on: HeLa; experiment: Cytotoxicity against human HeLa cells after 72 hrs by MTT assay; assay type: functional, cell-based
[29] = tested on: LoVo; experiment: Cytotoxicity against human LoVo cells after 72 hrs by MTT assay; assay type: functional, cell-based; how it was run: as §4
[30] = tested on: HeLa; experiment: Induction of apoptosis in human HeLa cells assessed as mitochondrial membrane depolarization after 24 to 48 hrs by JC-1 staining; assay type: functional, cell-based; how it was run: as §5
[31] = tested on: HeLa; experiment: Induction of apoptosis in human HeLa cells assessed as early apoptotic cells at 10 to 100 nM by annexin V-FITC and propidium iodide staining-based flow cytometry; assay type: functional, cell-based; settings: TDE = time-dependent effect; how it was run: as §2
[32] = tested on: Jurkat; experiment: Cytotoxicity against human Jurkat cells after 72 hrs by MTT assay; assay type: functional, cell-based; how it was run: as §6
[33] = tested on: MCF7; experiment: Cytotoxicity against human MCF7 cells after 72 hrs by MTT assay; assay type: functional, cell-based; settings: MCF7, 72 h
[34] = Cytotoxicity against human LoVo/DX cells after 72 hrs by MTT assay; assay type: functional, cell-based; how it was run: as §4

- inhibition [2]: 95%
- inhibition [17]: 78%
- IC50 [27]: 700 nM
SMILES: COC(=O)c1sc2nc(C)ccc2c1Nc1cc(OC)c(OC)c(OC)c1
- Activity [1]: Active
- Activity [3]: Dose-dependent effect
- Activity [4]: Dose-dependent effect
- Activity [5]: Active
- Activity [6]: >80%
- Activity [7]: Dose-dependent effect
- Activity [8]: >80%
- Activity [9]: Dose-dependent effect
- Activity [10]: Active
- IC50 [11]: 2.8 nM
- IC50 [12]: 0.4 nM
- Ratio IC50 [13]: 1.5
- IC50 [14]: 16.2 nM
- IC50 [15]: 4.2 nM
- Activity [16]: tde
- Activity [18]: Active
- Activity [19]: Active
- IC50 [20]: 0.35 nM
- IC50 [21]: 0.5 nM
- IC50 [22]: 19.5 nM
- Ratio IC50 [23]: 0.3
- IC50 [24]: 3400 nM
- Activity [25]: >80%
- Ratio IC50 [26]: 1.2
- IC50 [28]: 0.18 nM
- IC50 [29]: 1.9 nM
- Activity [30]: Dose-dependent effect
- Activity [31]: tde
- IC50 [32]: 0.6 nM
- IC50 [33]: 0.53 nM
- IC50 [34]: 0.5 nM

SMILES: CCOC(=O)c1sc2cccc(C)c2c1Nc1cc(OC)c(OC)c(OC)c1
- IC50 [12]: 7380 nM
- IC50 [14]: 6250 nM
- IC50 [20]: 3610 nM
- IC50 [21]: 1930 nM
- IC50 [28]: 2520 nM
- IC50 [32]: 5670 nM
- IC50 [33]: 4150 nM

- inhibition [2]: 89%
- inhibition [17]: 58%
- IC50 [27]: 1100 nM
SMILES: CCOC(=O)c1sc2cc(C)ccc2c1Nc1cc(OC)c(OC)c(OC)c1
- IC50 [12]: 3.9 nM
- IC50 [14]: 7.2 nM
- IC50 [20]: 6 nM
- IC50 [21]: 1.5 nM
- IC50 [28]: 0.38 nM
- IC50 [32]: 0.4 nM
- IC50 [33]: 9 nM

SMILES: COC(=O)c1sc2ncccc2c1Nc1cc(OC)c(OC)c(OC)c1
- IC50 [12]: 2920 nM
- IC50 [14]: 3850 nM
- IC50 [20]: 542 nM
- IC50 [21]: 348 nM
- IC50 [32]: 1110 nM
- IC50 [33]: 2640 nM

SMILES: COc1cccc2c1C(=O)c1c(O)c3c(c(O)c1C2=O)C[C@@](O)(C(=O)CO)C[C@@H]3O[C@H]1C[C@H](N)[C@H](O)[C@H](C)O1 [DOXORUBICIN]
- Ratio IC50 [23]: 118
- IC50 [29]: 95.6 nM
- IC50 [34]: 11300 nM

SMILES: CCOC(=O)c1sc2ccccc2c1Nc1cc(OC)c(OC)c(OC)c1
- IC50 [12]: 5490 nM
- IC50 [14]: 8530 nM
- IC50 [20]: 1610 nM
- IC50 [21]: 1900 nM
- IC50 [28]: 3100 nM
- IC50 [32]: 3020 nM
- IC50 [33]: 6390 nM

- inhibition [2]: 76%
- inhibition [17]: 54%
- IC50 [27]: 760 nM
SMILES: COC(=O)c1sc2c(OC)cccc2c1Nc1cc(OC)c(OC)c(OC)c1
- IC50 [12]: 25.6 nM
- IC50 [14]: 33 nM
- IC50 [20]: 14.9 nM
- IC50 [21]: 2.3 nM
- IC50 [28]: 3.5 nM
- IC50 [32]: 56.5 nM
- IC50 [33]: 95 nM

SMILES: COC(=O)c1sc2cccc(C)c2c1Nc1cc(OC)c(OC)c(OC)c1
- IC50 [12]: 3380 nM
- IC50 [14]: 4580 nM
- IC50 [20]: 1020 nM
- IC50 [21]: 2500 nM
- IC50 [28]: 1300 nM
- IC50 [32]: 6710 nM
- IC50 [33]: 8190 nM

SMILES: COC(=O)c1sc2ccccc2c1Nc1cc(OC)c(OC)c(OC)c1
- IC50 [12]: 1540 nM
- IC50 [14]: 2850 nM
- IC50 [20]: 299 nM
- IC50 [21]: 179 nM
- IC50 [28]: 427 nM
- IC50 [32]: 490 nM
- IC50 [33]: 795 nM

Source: ChEMBL document CHEMBL2331329, “Synthesis and biological evaluation of 2-(alkoxycarbonyl)-3-anilinobenzo[b]thiophenes and thieno[2,3-b]pyridines as new potent anticancer agents” (J Med Chem, 2013)
